Assay results collected from several papers.
Lines come from different studies, so protocols differ. pIC50: −log10 of the molar value. ≈ marks a conversion by molar mass, not a printed value.

C[C@]12CCC(=O)C(O)=C1CC[C@@H]1[C@@H]2CC[C@]2(C)C(=O)CC[C@@H]12  pIC50 (HN-6; cell growth or viability; 72 h): < 4.70
C=CCn1c(-c2ccc(OC)c(OC)c2)nc2ccccc21  MIC (Staphylococcus aureus; microbial growth, broth dilution; ATCC43300 MRSA; drug-resistant strain): 128 µg/mL (≈ 435 µM)
O=C(NCCc1c[nH]c2ccccc12)C(=O)c1cn(Cc2ccc(Cl)cc2)c2ccc(Br)cc12  pIC50 (C4-2; cell growth or viability, MTT): < 4.00
Cc1ccc2nc(-c3ccc(Cl)c(Cl)c3)n(Cc3ccccc3)c2c1  MIC (Staphylococcus aureus; microbial growth, broth dilution; ATCC43300 MRSA; drug-resistant strain): 32 µg/mL (≈ 87.1 µM)
Cc1c2cnccc2c(C)c2c1c1ccccc1n2Cc1ccccc1  pIC50 (MDA-MB-468; cell growth or viability, MTT): 4.74
c1ccc2[nH]c(-c3ccncc3)nc2c1  MIC (Staphylococcus aureus; microbial growth, broth dilution; ATCC43300 MRSA; drug-resistant strain): 256 µg/mL (≈ 1310 µM)
COC(=O)c1cc(-c2cccc(NC(=S)Nc3ccccc3)c2)on1  MIC (Escherichia coli; microbial growth, broth dilution; ATCC25922): > 64 µg/mL
OC[C@@H]1C[C@@H](O)[C@H](n2cnc3c(Cl)ncnc32)O1  pIC50 (Severe acute respiratory syndrome coronavirus; plaque formation, inhibitor; Vero C1008): < 3.52
O=C(NCCc1c[nH]c2ccccc12)C(=O)c1cn(Cc2ccc(F)cc2)c2ccccc12  pIC50 (C4-2; cell growth or viability, MTT): < 4.00
CSc1ncnc2c1ncn2[C@@H]1O[C@H](CO)[C@@H](O)[C@H]1O  pIC50 (Severe acute respiratory syndrome coronavirus; plaque formation, inhibitor; Vero C1008): < 3.52
COC(=O)c1cc(-c2cccc(NC(=S)Nc3ccc(F)cc3)c2)on1  MIC (Escherichia coli; microbial growth, broth dilution; ATCC25922): > 64 µg/mL
Nc1nc(Cl)c2ncn([C@@H]3O[C@H](CO)[C@@H](O)[C@H]3O)c2n1  pIC50 (Severe acute respiratory syndrome coronavirus; plaque formation, inhibitor; Vero C1008): < 3.52
Nc1ncnc2c([C@@H]3N[C@H](CO)[C@@H](O)[C@H]3O)c[nH]c12  inhibition (Severe acute respiratory syndrome coronavirus; viral replication, inhibitor; Vero 76; 0.3 µM): 0.9%
CCCCCCNC(=S)Nc1cccc(-c2cc(C(=O)OC)no2)c1  MIC (Escherichia coli; microbial growth, broth dilution; ATCC25922): > 64 µg/mL
O=C(O)c1cn(C2CC2)c2cc(N3CCNCC3)c(F)cc2c1=O  MBC (Escherichia coli; microbial killing): 19 µM (≈ 6.3 µg/mL)
O=C(O)c1cn(C2CC2)c2cc(N3CCNCC3)c(F)cc2c1=O  inhibition zone (Micrococcus luteus; microbial growth; ATCC10240; 5 µg/mL, 20 h): 0 mm
Cc1ccc2nc(-c3ccc(F)cc3)[nH]c2c1  MIC (Staphylococcus aureus; microbial growth, broth dilution; ATCC43300 MRSA; drug-resistant strain): 128 µg/mL (≈ 566 µM)
CCOC(=O)c1cc(-c2cccc(NC(=O)Nc3ccc(Cl)c(Cl)c3)c2)on1  MIC (Escherichia coli; microbial growth, broth dilution; ATCC25922): > 64 µg/mL
OC[C@H]1O[C@@H](n2cnc3c(Cl)ncnc32)C[C@@H]1O  pIC50 (Severe acute respiratory syndrome coronavirus; plaque formation, inhibitor; Vero C1008): < 3.52
COc1ccc(-c2nc3ccccc3[nH]2)cc1O  MIC (Staphylococcus aureus; microbial growth, broth dilution; ATCC43300 MRSA; drug-resistant strain): 256 µg/mL (≈ 1070 µM)
COC(=O)c1cc(-c2cccc(NC(=S)Nc3ccc([N+](=O)[O-])cc3)c2)on1  MIC (Escherichia coli; microbial growth, broth dilution; ATCC25922): > 64 µg/mL
CN(C)c1ccc(-c2nc3ccccc3[nH]2)cc1  MIC (Staphylococcus aureus; microbial growth, broth dilution; ATCC43300 MRSA; drug-resistant strain): 128 µg/mL (≈ 539 µM)
COC(=O)c1cc(-c2cccc(NC(=O)Nc3ccccc3)c2)on1  MIC (Escherichia coli; microbial growth, broth dilution; ATCC25922): > 64 µg/mL
COc1cccc(-c2nc3ccccc3n2Cc2ccccc2)c1  MIC (Staphylococcus aureus; microbial growth, broth dilution; ATCC43300 MRSA; drug-resistant strain): 256 µg/mL (≈ 814 µM)
COC(=O)c1cc(-c2cccc(NC(=O)Nc3ccc(OC)cc3)c2)on1  MIC (Escherichia coli; microbial growth, broth dilution; ATCC25922): > 64 µg/mL
Cc1ccc2nc(-c3ccc([N+](=O)[O-])cc3)n(Cc3ccccc3Cl)c2c1  MIC (Staphylococcus aureus; microbial growth, broth dilution; ATCC43300 MRSA; drug-resistant strain): 64 µg/mL (≈ 169 µM)
COC(=O)c1cc(-c2cccc(NC(=S)Nc3ccc(OC)cc3)c2)on1  MIC (Escherichia coli; microbial growth, broth dilution; ATCC25922): > 64 µg/mL
